The results in this text go back to ChEMBL document CHEMBL1649302, “New small-molecule inhibitor class targeting human immunodeficiency virus type 1 virion maturation” (Antimicrob Agents Chemother, 2009).

Activity calls are given as the source filed them. The rule behind the calls is not given here.

The term EC50 denotes the concentration that produces a half-maximal response.

Data set [1] concerns Human immunodeficiency virus 1. As to the kind of experiment: Antiviral activity against HIV1 NL4-3 infected in human PM1 cells assessed as inhibition of viral p24 antigen production after 5 days. The conditions noted are these: Human immunodeficiency virus 1, NL4-3, PM1, 120 h. The format is functional, organism-based. In short, it runs like this: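 PM1 cells (NL4-3, Ba-L) or MT-2 cells (92HT594, 92HT599) were infected at MOI 0.16 for 2 h and washed. They were plated at 1 × 10⁴ cells/well (2 × 10⁵/ml) onto half-log compound dilutions. Supernatant p24 was quantified by ELISA at day 5. EC50 was the concentration giving a 50% decrease versus infected, compound-free cells.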

In data set [2] the test system is Human immunodeficiency virus 1. As to the kind of experiment: Antiviral activity against HIV1 3B infected in human MT2 cells assessed as protection against virus-induced cytopathogenicity after 6 days by XTT assay. The conditions noted are these: Human immunodeficiency virus 1, 3B, MT2, 144 h. The format is functional, organism-based. In short, it runs like this:
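Host cells were infected with NL4-3 or IIIB (MOI 0.08) or RF (MOI 0.025–0.819) and seeded at 2 × 10⁴/well onto half-log compound dilutions. After 6 days, XTT/PMS was added for 4 h and formazan was read at 450 nm. EC50 was the concentration giving 50% of the formazan of uninfected, compound-free cells.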
In general terms: Damage to the host cells serves as the signal in cytopathic effect assays.

A short description of data set [3]: Therapeutic index, ratio of CC50 for human MT2 cells to EC50 for HIV1 3B infected in human MT2 cells. The format is cell-based. To be noted: read-out: TI. An outline of the steps:
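TI was the mean CC50 (XTT, uninfected MT-2) divided by the mean EC50, determined for each cell line in each experiment.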

For data set [4], the system named is Human immunodeficiency virus 1. As to the kind of experiment: Selectivity ratio of EC50 for HIV1 harboring spacer peptide A1V mutant protein infected in human HeLa cells to EC50 for wild type HIV1 infected in human HeLa cells. The format is functional. In short, it runs like this: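 MT-2 cells were infected for 2 h with wild-type NL4-3 or recombinant NL4-3 carrying CA I201V or SP1 A1V. They were then cocultured with HeLa CD4 LTR/beta-Gal indicator cells in serially diluted compound. Beta-gal reporter was read after 4 days. EC50s are means ± SD of 3–6 experiments. Fold change is mutant EC50 divided by wild-type EC50.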

Data set [5] concerns Human immunodeficiency virus 1. As to the kind of experiment: Antiviral activity against HIV1 harboring capsid I201V mutant protein assessed as inhibition of virion maturation-associated CA/SP1 processing. The format is functional, organism-based. An outline of the steps: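 HEK 293 cells were transfected with pNL4-3 CAI201V, pNL4-3 or mock, with or without compound at various concentrations, and supernatants collected 72 h later. Supernatants were clarified at 200 × g, and virions pelleted through a 20% sucrose–PBS cushion (20,000 × g, 3 h, 4°C) and lysed. Proteins were run on 4–12% Bis-Tris/MOPS gels and immunoblotted with anti-p24 (1:1,000) to detect CA/SP1 p25 versus p24.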

For data set [6], the system named is Human immunodeficiency virus 1. As to the kind of experiment: Antiviral activity HIV1 3B infected in human PBMC after 7 days by scintillation counting. The format is functional, organism-based. The conditions noted are these: Human immunodeficiency virus 1, 3B, 168 h. An outline of the steps: (§1)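 PBMCs came from buffy coats pooled from 3–4 seronegative donors, were PHA-stimulated (1.5 μg/ml, 3 days) and frozen. Thawed cells were infected 1 h at 37°C with virus input set by TCID50, then pelleted and resuspended in IL-2 (10 ng/ml). They were plated at 4 × 10⁵ cells/ml onto compounds for 7 days at 37°C. Supernatant RT activity was measured by Quan-T-RT scintillation assay.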

Data set [7] relates to Human immunodeficiency virus 1. As to the kind of experiment: Antiviral activity HIV1 NL4-3 infected in human PBMC after 7 days by scintillation counting. The format is functional, organism-based. The conditions noted are these: Human immunodeficiency virus 1, NL4-3, 168 h. An outline of the steps:
as §1

Data set [8] has as its system Human immunodeficiency virus 1. As to the kind of experiment: Antiviral activity HIV1 92BR026 infected in human PBMC after 7 days by scintillation counting. The format is functional, organism-based. To be noted: Human immunodeficiency virus 1, 92BR026, 168 h.
Data set [9] has as its system Human immunodeficiency virus 1. As to the kind of experiment: Antiviral activity HIV1 92RW009 infected in human PBMC after 7 days by scintillation counting. The format is functional, organism-based. To be noted: Human immunodeficiency virus 1, 92RW009, 168 h. An outline of the steps:
as §1

Data set [10] relates to Human immunodeficiency virus 1. As to the kind of experiment: Antiviral activity HIV1 93BR029 infected in human PBMC after 7 days by scintillation counting. The format is functional, organism-based. The conditions noted are these: Human immunodeficiency virus 1, 93BR029, 168 h. An outline of the steps:
as §1

Data set [11] can be described thus: Therapeutic index, ratio of CC50 for human PBMC to EC50 for HIV1 92HT596 infected in human PBMC. The conditions noted are these: read-out: TI. An outline of the steps: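 Frozen PHA-stimulated (1.5 μg/ml, 3 days) buffy-coat PBMCs pooled from three or four seronegative donors. Infected with a TCID50-based virus input per 10⁶ cells for 1 h at 37°C, then pelleted and resuspended in 10 ng/ml IL-2. Plated at 4 × 10⁵ cells/ml on compound dilutions for 7 days at 37°C. Supernatant RT measured by Quan-T-RT. TI is mean CC50 divided by mean EC50.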

Take `CC(C)(C)c1ccc(C(Cn2cccc(C(F)(F)F)c2=O)NC2Cc3ccccc3C2)cc1` (stereo unspecified): the EC50 was 0.03 µM in [1]; 0.017 µM in data set [2]; 0.32 µM in [6]; 0.11 µM in data set [7]; above 17 µM in data set [8]; 1.4 µM in data set [9]. This compound came in with an EC50 in data set [10] of 0.57 µM. For the same compound, the selectivity ratio in [3] is 1120; in [11] it was 53. For the same compound, the “Ratio EC50” value in data set [4] is given as above 16. In addition, in data set [5], the inhibition entry is “inactive”.
